Measured values published in ChEMBL document CHEMBL4311956, “A Qualified Success: Discovery of a New Series of ATAD2 Bromodomain Inhibitors with a Novel Binding Mode Using High-Throughput Screening and Hit Qualification” (J Med Chem, 2019).
The source made the active and inactive calls. No cut-off for these calls is given here.

Experiments:
[1] = target: T1, ATPase family AAA domain-containing protein 2 (Homo sapiens, UniProt Q6PL18); experiment: Displacement of SGRG-K(Ac)-GG-K(Ac)-GLG-K(Ac)-GGAKRHRKV-biotin) from His6/FLAG-tagged TEV fused ATAD2 bromodomain (981 to 1121 residues) (unknown origin) expressed in Escherichia coli BL21(DE3) cells after 30 mins by TR-FRET assay
T1 sequence (Q6PL18 whole entry): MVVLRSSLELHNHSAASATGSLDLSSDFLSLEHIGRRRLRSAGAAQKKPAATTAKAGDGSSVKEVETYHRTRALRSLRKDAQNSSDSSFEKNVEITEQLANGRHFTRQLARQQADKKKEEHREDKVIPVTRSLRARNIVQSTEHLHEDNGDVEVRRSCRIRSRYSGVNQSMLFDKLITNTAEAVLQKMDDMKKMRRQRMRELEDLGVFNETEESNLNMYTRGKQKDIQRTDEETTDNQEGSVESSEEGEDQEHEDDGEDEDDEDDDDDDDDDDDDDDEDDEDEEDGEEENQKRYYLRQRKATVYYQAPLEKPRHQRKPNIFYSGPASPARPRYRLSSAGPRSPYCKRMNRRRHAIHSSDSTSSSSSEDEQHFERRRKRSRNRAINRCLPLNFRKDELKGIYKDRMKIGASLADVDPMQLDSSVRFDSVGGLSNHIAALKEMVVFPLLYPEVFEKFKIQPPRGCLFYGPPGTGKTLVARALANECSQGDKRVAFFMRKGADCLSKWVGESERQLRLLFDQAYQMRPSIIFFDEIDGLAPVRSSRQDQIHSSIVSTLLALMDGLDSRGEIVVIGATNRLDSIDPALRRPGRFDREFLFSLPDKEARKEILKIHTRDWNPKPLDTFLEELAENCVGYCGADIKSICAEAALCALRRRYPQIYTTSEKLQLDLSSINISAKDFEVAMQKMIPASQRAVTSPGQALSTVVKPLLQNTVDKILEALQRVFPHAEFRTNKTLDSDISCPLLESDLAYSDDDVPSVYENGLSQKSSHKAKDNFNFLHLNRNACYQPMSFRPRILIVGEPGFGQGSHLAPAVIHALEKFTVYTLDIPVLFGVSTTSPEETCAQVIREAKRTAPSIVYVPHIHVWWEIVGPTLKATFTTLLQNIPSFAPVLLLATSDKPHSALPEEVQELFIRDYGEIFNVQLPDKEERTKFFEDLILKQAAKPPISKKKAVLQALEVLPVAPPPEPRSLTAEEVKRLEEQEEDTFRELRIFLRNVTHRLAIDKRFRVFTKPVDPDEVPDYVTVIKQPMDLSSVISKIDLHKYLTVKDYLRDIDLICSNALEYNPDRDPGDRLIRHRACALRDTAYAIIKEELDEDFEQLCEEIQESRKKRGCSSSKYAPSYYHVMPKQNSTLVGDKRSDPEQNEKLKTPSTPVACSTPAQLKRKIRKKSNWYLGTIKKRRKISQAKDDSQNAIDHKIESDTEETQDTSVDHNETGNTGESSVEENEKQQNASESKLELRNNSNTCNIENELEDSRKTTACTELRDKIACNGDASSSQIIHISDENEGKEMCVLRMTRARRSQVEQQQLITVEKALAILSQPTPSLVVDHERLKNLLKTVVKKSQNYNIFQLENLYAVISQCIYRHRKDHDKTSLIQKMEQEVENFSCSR

[2] = target: Bromodomain-containing protein 4 (Homo sapiens, UniProt O60885, Y390A); experiment: Displacement of Alexa Fluor 647 labelled ligand from His6-tagged BRD4 BD1 (1 to 477 residues)/BD2 Y390A mutant (unknown origin) after 30 mins by TR-FRET assay
In short: (§1)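 BET selectivity by TR-FRET fluoroligand displacement. Uses tandem BET bromodomain constructs carrying a mutation in the non-assayed bromodomain.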

[3] = target: Bromodomain-containing protein 4 (Homo sapiens, UniProt O60885, Y97A); experiment: Displacement of Alexa Fluor 647 labelled ligand from His6-tagged BRD4 BD2 (1 to 477 residues)/BD1 Y97A mutant (unknown origin) after 30 mins by TR-FRET assay; in short: as §1
[4] = target: T2, ATPase family AAA domain-containing protein 2 (Homo sapiens) (UniProt Q6PL18); experiment: Binding affinity to 15N-labelled ATAD2 (981 to 1108 residues) (unknown origin) at 100 uM by 1H-15N HSQC NMR analysis
T2 sequence (whole entry): T1 sequence (Q6PL18 whole entry)
In short: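 15N–1H HSQC spectra of labelled ATAD2 bromodomain recorded with and without compound at 100 μM. Binding is judged from spectral changes.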

[5] = target: T2, ATPase family AAA domain-containing protein 2 (Homo sapiens); experiment: Displacement of SGRG-K(Ac)-GG-K(Ac)-GLG-K(Ac)-GGAKRHRKV-biotin) from His6/FLAG-tagged TEV fused ATAD2 bromodomain (981 to 1121 residues) (unknown origin) expressed in Escherichia coli BL21(DE3) cells at 10 uM after 30 mins by TR-FRET assay relative to control
[6] = target: T1, ATPase family AAA domain-containing protein 2; experiment: Binding affinity to His6/FLAG-tagged TEV fused ATAD2 bromodomain (950 to 1148 residues) (unknown origin) expressed in Escherichia coli BL21(DE3) cells by surface plasmon resonance
In short: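 SPR screen of concentration–response up to 100 μM. Wild-type ATAD2 and a Y1021A/N1064A mutant lacking the acetyl-lysine binding motif were run in parallel. Hits were classed as binding, nonbinding or linear binding (nonsaturating response, calculated Kd above the top concentration).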

[7] = target: T1, ATPase family AAA domain-containing protein 2; experiment: Inhibition of ATAD2 bromodomain in human HUT78 chromatin lysate after 2 hrs by bromosphere competition binding assay
In short: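 Bromosphere chemoproteomic assay. Measures competitive inhibition of binding of endogenous full-length ATAD2 from Hut-78 cells.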

Row | SMILES | pIC50 [1] | IC50 [2] [µM] | IC50 [3] [µM] | IC50 [1] [µM] | Activity [4] | inhibition [5] [%] | Kd [6] [µM] | IC50 [7] [µM]
1 | CC1(C2CC2)NC(=O)N(CC(=O)Nc2ccc(Cl)c(S(=O)(=O)N3CCCCC3)c2)C1=O (stereo in doubt; 19) | 5.9 | > 50.1 | > 50.1 |  |  |  |  | 
2 | CCC(=O)Nc1ccc(C(F)(F)F)c(S(=O)(=O)N2CCCCC2)c1 |  |  |  | > 1000 |  |  |  | 
3 | Cc1ccc(C2(C)NC(=O)N(CC(=O)Nc3ccc(C)c(S(=O)(=O)N4CCCCC4)c3)C2=O)cc1 (centres undefined) |  | 5.01 | > 50.1 | 10 | Active | 33 | 12.6 | 
4 | CN(C)S(=O)(=O)c1cc(NC(=O)CN2C(=O)NC3(CCCc4ccccc43)C2=O)ccc1Cl (centres undefined) |  | > 50.1 | > 50.1 | 5.01 | Active | 52 | 7.94 | 
5 | CCC(=O)Nc1ccc(N)c(S(=O)(=O)N2CCCCC2)c1 |  |  |  | > 1000 |  |  |  | 
6 | Cc1ccc(NC(=O)CN2C(=O)NC(C)(C3CC3)C2=O)cc1S(=O)(=O)N1CCCCC1 (centres undefined) |  | > 50.1 | > 50.1 | 12.6 | Active | 52 | 20 | 
7 | CC1(C2CC2)NC(=O)N(CC(=O)Nc2ccc(Cl)c(S(=O)(=O)N3CCCCC3)c2)C1=O (stereo in doubt; 18) | 5.9 | 10 | 31.6 |  |  |  |  | 
8 | O=C(CCNC1=NS(=O)(=O)c2ccccc21)Nc1ccc(Cl)c(S(=O)(=O)N2CCCC2)c1 |  | > 50.1 | > 50.1 | 10 | Active | 47 | 15.8 | 
9 | COc1ccc(NC(=O)CN2C(=O)NC(C)(C3CC3)C2=O)cc1S(=O)(=O)N1CCCCC1 (racemic) |  | > 50.1 | > 50.1 | > 100 |  |  |  | 
10 | Cc1[nH]c(=O)c(C#N)c(C)c1CCC(=O)Nc1ccc(Cl)c(S(=O)(=O)N2CCCCC2)c1 |  | > 50.1 | > 50.1 | 1.26 | Active | 77 | 6.31 | 15.8
11 | Cc1ccccc1C(=O)NCC(=O)Nc1ccc(C)c(S(=O)(=O)N2CCCCCC2)c1 |  | > 50.1 | > 50.1 | 12.6 | Active | 39 | 31.6 | 39.8
12 | CSCCC1NC(=O)N(CC(=O)Nc2ccc(Cl)c(S(=O)(=O)N3CCOCC3)c2)C1=O (centres undefined) |  | > 50.1 | > 50.1 | 10 | Active | 30 to 40 | 15.8 | 
13 | Cc1ccc(NC(=O)CN2C(=O)CN(C)C2=O)cc1S(=O)(=O)N1CCCCC1 |  | > 501 | > 501 | 50.1 | Active | 30 | 50.1 | 
14 | CCC(=O)Nc1ccc(O)c(S(=O)(=O)N2CCCCC2)c1 |  |  |  | > 1000 |  |  |  | 
15 | Cc1ccc(NC(=O)CN2C(=O)NC(C)(C)C2=O)cc1S(=O)(=O)N1CCCCCC1 |  | > 50.1 | > 50.1 | 10 | Active | 58 | 7.94 | 
16 | CCC(=O)Nc1ccc(Br)c(S(=O)(=O)N2CCCCC2)c1 |  |  |  | 15.8 |  |  |  | 
17 | CCC(=O)Nc1ccc(OC)c(S(=O)(=O)N2CCCCC2)c1 |  |  |  | > 1000 |  |  |  | 
18 | CCC(=O)Nc1ccc(CC)c(S(=O)(=O)N2CCCCC2)c1 |  |  |  | > 1000 |  |  |  | 
19 | CCN(CC)S(=O)(=O)c1cc(NC(=O)CN2C(=O)NC(C)(c3ccccc3)C2=O)ccc1C (centres undefined) |  | > 501 | 39.8 | 31.6 | Active | 29 | 50.1 | 
20 | CC1(C2CC2)NC(=O)N(CC(=O)Nc2cccc(S(=O)(=O)N3CCCCC3)c2)C1=O (racemic) |  | > 50.1 | 31.6 | > 100 |  |  |  | 
21 | Cc1ccc(NC(=O)CN2C(=O)NC3(CCc4ccccc43)C2=O)cc1S(=O)(=O)N1CCCCC1 (centres undefined) |  | > 50.1 | > 50.1 | 7.94 | Active | 61 | 15.8 | 
22 | CC1(C2CC2)NC(=O)N(CC(=O)Nc2ccc(Cl)c(S(=O)(=O)N3CCCCC3)c2)C1=O (racemic) [listing 1 of 2 here] |  | > 50.1 | 50.1 | 1.26 |  |  | 2 | 15.8
23 | CC1(C2CC2)NC(=O)N(CC(=O)Nc2ccc(C(F)(F)F)c(S(=O)(=O)N3CCCCC3)c2)C1=O (racemic) |  | > 50.1 | 25.1 | 10 |  |  |  | 
24 | CCC(=O)Nc1ccc(C#N)c(S(=O)(=O)N2CCCCC2)c1 |  |  |  | > 1000 |  |  |  | 
25 | CCC(=O)Nc1ccc(F)c(S(=O)(=O)N2CCCCC2)c1 |  |  |  | > 1000 |  |  |  | 
26 | CC1(C2CC2)NC(=O)N(CC(=O)Nc2ccc(Cl)c(S(=O)(=O)N3CCCCC3)c2)C1=O (racemic) [listing 2 of 2 here] |  |  |  |  | Active | 79 |  | 
27 | O=C(CCNC(=O)c1ccccc1)Nc1ccc(Cl)c(S(=O)(=O)N2CCCCC2)c1 |  | > 50.1 | 39.8 | > 100 | Active | 27 | 50.1 | 
